The text below walks through data of ChEMBL document CHEMBL3414494 (Eur J Med Chem, 2015).

The IC50 is the concentration at which inhibition is half-maximal.

For one assay, the system named is A549. Briefly: Cytotoxicity against human A549 cells assessed as growth inhibition after 72 hrs by MTT assay. The format is functional, cell-based. As to conditions: A549, 72 h. An outline of the steps:
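A549 human lung adenocarcinoma cells were seeded at 2000–3000 cells/well and held 24 h at 37 °C in 5% CO2. They were then exposed to a range of compound concentrations for 72 h at 37 °C. MTT (5 mg/mL stock) was added for 3 h, the medium was removed, formazan was dissolved in DMSO, and absorbance was read at 550 nm.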
Background: Tetrazolium dyes change colour on reduction, which living cells bring about.

The next assay has as its target Histone deacetylase 2 (Homo sapiens, UniProt Q92769). Briefly: Inhibition of recombinant human HDAC2 expressed in baculovirus infected insect High5 cells using Ac-Lys-Tyr-Lys (epsilon-acetyl)-AMC as substrate after 24 hrs by fluorescence assay.
The subject of a further assay is SW-620. Description: Cytotoxicity against human SW620 cells assessed as growth inhibition after 72 hrs by MTT assay. As to conditions: SW-620, 72 h. The format is functional, cell-based. An outline of the steps:
(§1)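 Cells were seeded at 2000–3000 per well and pre-incubated 24 h at 37 °C, 5% CO2. A concentration range of compound was then added for 72 h. MTT (5 mg/mL) was added for 3 h, the medium removed, and formazan dissolved in DMSO. Absorbance was read at 550 nm as the viable-cell measure.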

In the next assay the test system is SJSA-1. Description: Cytotoxicity against human SJSA1 cells assessed as growth inhibition after 72 hrs by MTT assay. The class given is functional, cell-based. As to conditions: SJSA-1, 72 h. In short, it runs like this:
as §1

Assay [1] can be described thus: Cytotoxicity against human SNU16 cells assessed as growth inhibition after 72 hrs by MTT assay. The class given is functional, cell-based. The settings on record: SNU-16, 72 h. An outline of the steps: as §1
Assay [2] can be described thus: Cytotoxicity against human Hep3B cells assessed as growth inhibition after 72 hrs by MTT assay. The format is functional, cell-based, Hep 3B2. An outline of the steps:
as §1

Assay [3] can be described thus: Cytotoxicity against human HCT116 cells assessed as growth inhibition after 72 hrs by MTT assay. As to conditions: HCT-116, 72 h. The format is functional, cell-based. In short, it runs like this:
as §1

Assay [4] in a line: Cell cycle arrest in human HCT116 cells assessed as accumulation at G2/M phase at 10 to 20 nM after 24 hrs by flow cytometric analysis. The format is functional, cell-based. As to conditions: HCT-116. A general note: Flow cytometry measures light scatter and fluorescence of single cells or particles in a stream.
A short description of assay [5]: Cytotoxicity against human SNU5 cells assessed as growth inhibition after 72 hrs by MTT assay. The settings on record: SNU-5, 72 h. The class given is functional, cell-based. An outline of the steps:
as §1

The nature of assay [6]: Cytotoxicity against human MKN45 cells assessed as growth inhibition after 72 hrs by MTT assay. The class given is functional, cell-based. The settings on record: MKN-45, 72 h. In short, it runs like this:
as §1

A further assay has as its target Histone deacetylase 3 (Homo sapiens, UniProt O15379). Briefly: Inhibition of recombinant human HDAC3 expressed in baculovirus infected insect High5 cells using Ac-Lys-Tyr-Lys (epsilon-acetyl)-AMC as substrate after 3 hrs by fluorescence assay.
Assay [7] in a line: Cytotoxicity against human PANC1 cells assessed as growth inhibition after 72 hrs by MTT assay. The class given is functional, cell-based. As to conditions: PANC-1, 72 h. In short, it runs like this:
as §1

The nature of assay [8]: Cytotoxicity against human MHCC97H cells assessed as growth inhibition after 72 hrs by MTT assay. The class given is functional, cell-based. An outline of the steps:
as §1

The next assay concerns the target Tubulin (Homo sapiens) (UniProt P68371+Q9H4B7+P0DPH7+P68366+Q13509+Q71U36+P04350+Q3ZCM7+P07437+P68363+Q9BQE3+Q6PEY2+Q13885+Q9BVA1+Q9BUF5). Description: Inhibition of tubulin (unknown origin) polymerization at 10 uM. The format is protein-complex assay.
A further assay deals with HepG2. Description: Cytotoxicity against human HepG2 cells assessed as growth inhibition after 72 hrs by MTT assay. The format is functional, cell-based. The settings on record: HepG2, 72 h. In short, it runs like this:
as §1

The target in a further assay is Histone deacetylase 1 (Homo sapiens, UniProt Q13547). Briefly: Inhibition of recombinant human HDAC1 expressed in baculovirus infected insect High5 cells using Ac-Lys-Tyr-Lys (epsilon-acetyl)-AMC as substrate after 24 hrs by fluorescence assay.
Chain of Histone deacetylase 1 (Q13547 whole entry): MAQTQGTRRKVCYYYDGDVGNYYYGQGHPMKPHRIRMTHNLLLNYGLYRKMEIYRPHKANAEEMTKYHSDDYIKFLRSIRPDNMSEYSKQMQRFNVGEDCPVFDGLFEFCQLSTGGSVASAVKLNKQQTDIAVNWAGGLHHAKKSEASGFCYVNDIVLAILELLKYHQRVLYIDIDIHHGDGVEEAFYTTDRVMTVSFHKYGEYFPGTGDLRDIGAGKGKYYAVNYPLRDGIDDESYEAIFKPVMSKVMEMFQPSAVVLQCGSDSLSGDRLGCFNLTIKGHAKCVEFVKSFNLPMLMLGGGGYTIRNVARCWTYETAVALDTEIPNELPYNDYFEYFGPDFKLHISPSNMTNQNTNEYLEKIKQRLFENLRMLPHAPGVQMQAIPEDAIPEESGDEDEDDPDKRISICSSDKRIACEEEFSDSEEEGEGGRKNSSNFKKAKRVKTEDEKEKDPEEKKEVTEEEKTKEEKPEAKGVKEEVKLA

Active and inactive are the calls of the source. No cut-off for these calls is given here. Where only a bound is given, the exact number is not on record here.

Chain of Histone deacetylase 2 (Q92769 whole entry): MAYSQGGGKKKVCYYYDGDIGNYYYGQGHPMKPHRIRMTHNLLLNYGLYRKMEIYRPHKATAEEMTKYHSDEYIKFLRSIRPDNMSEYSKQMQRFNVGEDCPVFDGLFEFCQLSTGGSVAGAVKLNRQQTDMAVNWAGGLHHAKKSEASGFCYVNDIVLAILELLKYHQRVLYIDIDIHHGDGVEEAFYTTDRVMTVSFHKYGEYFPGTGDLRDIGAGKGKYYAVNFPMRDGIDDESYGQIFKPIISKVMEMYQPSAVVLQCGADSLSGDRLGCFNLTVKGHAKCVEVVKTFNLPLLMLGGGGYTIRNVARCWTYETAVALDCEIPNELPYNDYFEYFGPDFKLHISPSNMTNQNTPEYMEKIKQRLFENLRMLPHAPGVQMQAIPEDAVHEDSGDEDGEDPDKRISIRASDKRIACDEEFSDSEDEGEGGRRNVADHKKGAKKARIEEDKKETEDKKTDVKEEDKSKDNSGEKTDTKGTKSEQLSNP
Chain of Histone deacetylase 3 (O15379 whole entry): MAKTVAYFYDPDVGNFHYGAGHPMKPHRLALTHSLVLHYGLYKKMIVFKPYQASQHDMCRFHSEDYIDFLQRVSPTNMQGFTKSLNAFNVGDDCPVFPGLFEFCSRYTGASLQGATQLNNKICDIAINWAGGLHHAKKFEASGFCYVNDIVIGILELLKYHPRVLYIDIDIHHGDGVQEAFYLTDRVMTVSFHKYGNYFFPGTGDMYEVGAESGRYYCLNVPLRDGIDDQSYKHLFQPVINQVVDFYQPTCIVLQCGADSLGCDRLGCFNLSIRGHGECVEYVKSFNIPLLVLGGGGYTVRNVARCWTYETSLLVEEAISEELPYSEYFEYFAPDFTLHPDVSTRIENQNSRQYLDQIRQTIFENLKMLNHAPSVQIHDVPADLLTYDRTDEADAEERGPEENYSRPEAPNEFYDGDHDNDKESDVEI

On to `COc1cc2c(c(OC)c1OC)-c1ccc(OC)c(=O)cc1[C@@H](NC(=O)c1cccc(C(=O)Nc3cc(-c4cccs4)ccc3N)c1)CC2`, for which the IC50 in the assay with A549 was 2790 nM; on Histone deacetylase 2, 190 nM; in the assay on SW-620 it was 4 nM; with SJSA-1 it was 27 nM; in assay [1], 5 nM; in assay [2], 10 nM. For the same compound, the IC50 in [3] was 39 nM; in [5], 119 nM; in assay [6], 2 nM; at Histone deacetylase 3, 1490 nM; in assay [7], 19 nM; in [8], 339 nM. In addition, the IC50 in the assay on HepG2 came out at 20 nM; on Histone deacetylase 1, 1500 nM. The outcome in assay [4] was Active. Also, the inhibition result at Tubulin (Homo sapiens) was “Active”.

In the case of `COc1cc2c(c(OC)c1OC)-c1ccc(OC)c(=O)cc1[C@@H](NCc1ccc(C(=O)Nc3ccccc3N)cc1)CC2`, the IC50 in the assay with A549 turned out to be 106 nM; on Histone deacetylase 2, 6730 nM; in the assay with SW-620, 2 nM; with SJSA-1, 9 nM; in assay [1], 2 nM; in [2] it was 5 nM. The IC50 in assay [3] was determined as 5 nM; in assay [5], 14 nM; in assay [6] it was 2 nM; on Histone deacetylase 3 it was 11200 nM; in [7], 5 nM; in assay [8], 43 nM. For the same compound, the results for the IC50 in the assay on HepG2 and on Histone deacetylase 1 were 14 nM and 12500 nM, respectively. Further, the outcome in assay [4] was Active. The inhibition entry on Tubulin (Homo sapiens) was “Active”.

Turning to `COc1cc2c(c(OC)c1OC)-c1ccc(OC)c(=O)cc1[C@@H](NC(=O)c1ccc(C(=O)Nc3ccccc3N)cc1)CC2`, the IC50 turned out to be 1620 nM in the assay with A549, 10400 nM on Histone deacetylase 2, 12100 nM at Histone deacetylase 3 and 15900 nM at Histone deacetylase 1.

For `COc1cc2c(c(OC)c1OC)-c1ccc(OC)c(=O)cc1[C@@H](NC(=O)c1cccc(C(=O)Nc3ccccc3N)c1)CC2`, the IC50 is 3430 nM with A549, 4910 nM on Histone deacetylase 2, 10800 nM on Histone deacetylase 3 and 9620 nM on Histone deacetylase 1.

As to `COc1cc2c(c(OC)c1OC)-c1ccc(OC)c(=O)cc1[C@@H](NCc1cccc(C(=O)Nc3cc(-c4cccs4)ccc3N)c1)CC2`, the IC50 with A549 was 393 nM; on Histone deacetylase 2, 5410 nM; at Histone deacetylase 3, 19700 nM; on Histone deacetylase 1 it was 25500 nM.

In the case of `COc1cc2c(c(OC)c1OC)-c1ccc(OC)c(=O)cc1[C@@H](NC(C)=O)CC2` [COLCHICINE], the IC50 was 105 nM with A549; above 50100 nM at Histone deacetylase 2; 5 nM with SW-620; 8 nM with SJSA-1; 5 nM in assay [1]; 14 nM in assay [2]. The IC50 in [3] was 40 nM; in assay [5], 34 nM; in assay [6] it was 2 nM; on Histone deacetylase 3, above 50100 nM; in [7], 21 nM; in assay [8], 110 nM. Besides, the IC50 is 27 nM with HepG2 and above 50100 nM on Histone deacetylase 1. Moreover, the outcome in assay [4] was Active.

With `Nc1ccccc1NC(=O)c1ccc(CNc2nccc(-c3cccnc3)n2)cc1` [MOCETINOSTAT], the IC50 with A549 turned out to be 2080 nM; in the assay on SW-620, 419 nM; in the assay on SJSA-1 it was 3620 nM; in assay [1] it was 142 nM; in [2], 823 nM; in [3], 396 nM. Further, the IC50 was found to be 1010 nM in [5]; 610 nM in assay [6]; 26800 nM in assay [7]; 4560 nM in assay [8]; 876 nM with HepG2.

In the case of `COc1cc2c(c(OC)c1OC)-c1ccc(OC)c(=O)cc1[C@@H](NCc1ccc(C(=O)Nc3cc(-c4cccs4)ccc3N)cc1)CC2`, the IC50 was found to be 1040 nM in the assay with A549, 270 nM at Histone deacetylase 2, 1470 nM at Histone deacetylase 3 and 3320 nM at Histone deacetylase 1.

Take `COc1cc2c(c(OC)c1OC)-c1ccc(OC)c(=O)cc1[C@@H](NCc1cccc(C(=O)Nc3ccccc3N)c1)CC2`: the IC50 in the assay on A549 was 354 nM; at Histone deacetylase 2 it was above 34400 nM; at Histone deacetylase 3, above 34400 nM; on Histone deacetylase 1 it was above 34400 nM. In addition, the inhibition result at Tubulin (Homo sapiens) is “Active”.

`COc1cc2c(c(OC)c1OC)-c1ccc(OC)c(=O)cc1[C@@H](NC(=O)c1ccc(C(=O)Nc3cc(-c4cccs4)ccc3N)cc1)CC2`: the IC50 in the assay on A549 was 740 nM; at Histone deacetylase 2, 380 nM; at Histone deacetylase 3, 1970 nM; on Histone deacetylase 1 it was 2240 nM.
